Experiments:
[1] = test system: L1210; assay: Antitumor activity against mouse L1210 cells allografted in ip dosed mouse assessed as change in body weight at optimal dose administered qd on day 1 post tumor implantation measured on day 5 relative to control; format: functional
Method in brief: (§1)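 Mice bearing tumour cells implanted ip (intracerebrally in the IC-L1210 system) got compound in 0.9% saline ip on the stated schedule, or orally to nonfasting animals in the PO-L1210 system. Day-1 dosing, per day, or every 6 h counted from implantation. The value is the difference in average body weight change (g) on day 5 between the optimal-dose group (T) and controls (C).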

[2] = test system: L1210; assay: Antitumor activity against mouse L1210 cells allografted in ip dosed mouse assessed as dose required for minimal activity administered qd from day 1 to day 9 post intracerebral tumor implantation; format: functional; conditions: read-out: MED
Method in brief: (§2)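 Tumour cells were implanted ip (intracerebrally for IC-L1210), with the compound given in 0.9% saline ip, or orally to nonfasting mice in PO-L1210. Dose–response series each halved the preceding dose, expressed as mg/kg per injection. Activity was read as % increase in life-span (% ILS) over untreated controls, and from this the minimum, optimal and maximum active doses were taken.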

[3] = test system: L1210; assay: Antitumor activity against mouse L1210 cells allografted in ip dosed mouse assessed as dose required for maximal activity administered qd from day 1 to day 9 post intracerebral tumor implantation; format: functional; method in brief: as §2
[4] = test system: Mus musculus; assay: Toxicity in ip dosed mouse allografted with mouse L1210 cells assessed as dose required for optimal activity administered qd on day 1 post tumor implantation; format: organism-based; conditions: in vivo; method in brief: as §2
[5] = test system: L1210; assay: Antitumor activity against mouse L1210 cells allografted in po dosed mouse assessed as dose required for maximal activity administered qd from day 1 to day 9 post tumor implantation; format: functional; method in brief: as §2
[6] = test system: L1210; assay: Antitumor activity against mouse L1210 cells allografted in ip dosed mouse assessed as dose required for maximal activity administered qd on day 1 post tumor implantation; format: functional; method in brief: as §2
[7] = test system: Mus musculus; assay: Toxicity in ip dosed mouse allografted with mouse L1210 cells assessed as dose required for optimal activity administered qd from day 1 to day 9 post tumor implantation; format: organism-based; conditions: in vivo; method in brief: as §2
[8] = test system: Mus musculus; assay: Toxicity in po dosed mouse allografted with mouse L1210 cells assessed as dose required for optimal activity administered qd from day 1 to day 9 post tumor implantation; format: organism-based; conditions: in vivo; method in brief: as §2
[9] = test system: P388; assay: Antitumor activity against mouse P388 cells allografted in ip dosed mouse assessed as increase in life span at optimal dose administered qd from day 1 to day 9 post tumor implantation relative to control; format: functional
[10] = test system: L1210; assay: Antitumor activity against mouse L1210 cells allografted in ip dosed mouse assessed as change in body weight at optimal dose administered qd from day 1 to day 9 post tumor implantation measured on day 5 relative to control; format: functional; method in brief: as §1
[11] = test system: L1210; assay: Antitumor activity against mouse L1210 cells allografted in ip dosed mouse assessed as increase in life span at optimal dose administered qd from day 1 to day 9 post tumor implantation relative to control; format: functional
Method in brief: (§3)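 L1210 leukemia cells implanted ip in mice. Drug given ip in 0.9% saline: day 1 only (QD1); days 1, 5, 9 (Q4D); every 6 h on days 1, 5, 9 (Q4D(Q6H)); or days 1-9 (QD1-9). Dose-response run in twofold steps, dose in mg/kg per injection. % ILS versus untreated controls at the optimal dose. Toxicity taken as test minus control body-weight change on day 5.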

[12] = test system: L1210; assay: Antitumor activity against mouse L1210 cells allografted in ip dosed mouse assessed as increase in life span at optimal dose administered qd on day 1 post tumor implantation relative to control; format: functional; method in brief: as §3
[13] = test system: L1210; assay: Antitumor activity against mouse L1210 cells allografted in ip dosed mouse assessed as change in body weight at optimal dose administered every 6 hrs on day 1, 5 and 9 post tumor implantation measured on day 5 relative to control; format: functional; method in brief: as §1
[14] = test system: L1210; assay: Antitumor activity against mouse L1210 cells allografted in ip dosed mouse assessed as dose required for maximal activity administered every 6 hrs on day 1, 5 and 9 post tumor implantation; format: functional; method in brief: as §2
[15] = test system: Mus musculus; assay: Toxicity in ip dosed mouse allografted with mouse B16 cells assessed as dose required for optimal activity administered qd from day 1 to day 9 post tumor implantation; format: organism-based; conditions: in vivo; method in brief: as §2
[16] = test system: L1210; assay: Antitumor activity against 5-azacytidine-resistant mouse L1210 cells allografted in ip dosed mouse assessed as increase in life span at optimal dose administered qd from day 1 to day 9 post tumor implantation relative to control; format: functional
Method in brief: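 An L1210 subline resistant to 5-azacytidine (L1210/AZA) was implanted ip in mice. Drug given ip in 0.9% saline, dose-response in twofold steps, dose in mg/kg per injection. % ILS over untreated control survival at the optimal dose. Test minus control body-weight change on day 5.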

[17] = test system: Mus musculus; assay: Toxicity in ip dosed mouse allografted with mouse L1210 cells assessed as dose required for optimal activity administered every 6 hrs on day 1, 5 and 9 post tumor implantation; format: organism-based; conditions: in vivo; method in brief: as §2
[18] = test system: L1210; assay: Antitumor activity against mouse L1210 cells allografted in po dosed mouse assessed as change in body weight at optimal dose administered qd from day 1 to day 9 post tumor implantation measured on day 5 relative to control; format: functional; method in brief: as §1
[19] = test system: P388; assay: Antitumor activity against mouse P388 cells allografted in ip dosed mouse assessed as change in body weight at optimal dose administered qd from day 1 to day 9 post tumor implantation measured on day 5 relative to control; format: functional; method in brief: as §1
[20] = test system: L1210; assay: Antitumor activity against mouse L1210 cells allografted in ip dosed mouse assessed as change in body weight at optimal dose administered qd on day 1, 5 and 9 post tumor implantation measured on day 5 relative to control; format: functional; method in brief: as §1
[21] = test system: L1210; assay: Antitumor activity against mouse L1210 cells allografted in ip dosed mouse assessed as increase in life span at optimal dose administered qd on day 1, 5 and 9 post tumor implantation relative to control; format: functional; method in brief: as §3
[22] = test system: B16; assay: Antitumor activity against mouse B16 cells allografted in ip dosed mouse assessed as change in body weight at optimal dose administered qd from day 1 to day 9 post tumor implantation measured on day 5 relative to control; format: functional; method in brief: as §1
[23] = test system: L1210; assay: Antitumor activity against mouse L1210 cells allografted in ip dosed mouse assessed as dose required for minimal activity administered qd from day 1 to day 9 post tumor implantation; format: functional; conditions: read-out: MED; method in brief: as §2
[24] = test system: B16; assay: Antitumor activity against mouse B16 cells allografted in ip dosed mouse assessed as increase in life span at optimal dose administered qd from day 1 to day 9 post tumor implantation relative to control; format: functional
[25] = test system: L1210; assay: Antitumor activity against mouse L1210 cells allografted in ip dosed mouse assessed as change in body weight at optimal dose administered qd from day 1 to day 9 post intracerebral tumor implantation measured on day 5 relative to control; format: functional; method in brief: as §1
[26] = test system: Mus musculus; assay: Toxicity in ip dosed mouse allografted with mouse P388 cells assessed as dose required for optimal activity administered qd from day 1 to day 9 post tumor implantation; format: organism-based; conditions: in vivo; method in brief: as §2
[27] = Therapeutic index, ratio of toxicity in ip dosed mouse allografted with mouse L1210 cells assessed as highest dose required for 40% increase in life span to antitumor activity against mouse L1210 cells allografted in ip dosed mouse assessed as lowest dose required for 40% increase in life span; format: organism-based; conditions: in vivo, read-out: TI
Method in brief: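 L1210 cells implanted ip in mice. Drug in 0.9% saline given ip once daily on days 1-9 (QD1-9), dose-response with each dose half of the next higher. % ILS measured against untreated controls. Dose-response data were pooled from five QD1-9 experiments. TI = highest dose giving 40% ILS ÷ lowest dose giving 40% ILS.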

[28] = test system: L1210; assay: Antitumor activity against mouse L1210 cells allografted in ip dosed mouse assessed as dose required for maximal activity administered qd from day 1 to day 9 post tumor implantation; format: functional; method in brief: as §2

Row | SMILES | Activity [1] | minimal effective dose [2] | MAD [3] | Activity [4] | MAD [5] | MAD [6] | Activity [7] | Activity [8] | ILS [9] | Activity [10] | ILS [11] | ILS [12] | Activity [13] | MAD [14] | Activity [15] | ILS [16] | Activity [17] | Activity [18] | Activity [19] | Activity [20] | also measured
1 | Nc1ncn([C@@H]2O[C@H](CO)[C@@H](O)[C@H]2O)c(=O)n1 [AZACITIDINE] | -3.8 g | 0.75 mg/kg | 0.75 mg/kg | 50 mg/kg | 25 mg/kg | 100 mg/kg | 3 mg/kg | 12.5 mg/kg | 127% | -3 g | 128% | 73% | -1.5 g | 5 mg/kg | 3 mg/kg | 0% | 5 mg/kg | -4.1 g | -4.3 g | -1.5 g | ILS [21]: 94%; Activity [22]: 1.5 g; minimal effective dose [23]: 0.75 mg/kg; ILS [24]: 20%; Activity [25]: -0.5 g; Activity [26]: 3 mg/kg; selectivity ratio [27]: 14; MAD [28]: 3.13 mg/kg
2 | Cl.NC1=NC(=O)N([C@@H]2O[C@H](CO)[C@@H](O)[C@H]2O)CN1 | -3.1 g | 25 mg/kg | 100 mg/kg | 600 mg/kg | 400 mg/kg | 1600 mg/kg | 100 mg/kg | 400 mg/kg | 85% | -3.9 g | 116% | 34% | -2.5 g | 150 mg/kg | 100 mg/kg | 0% | 125 mg/kg | -4.4 g | -4.3 g | -4.3 g | ILS [21]: 96%; Activity [22]: -3.3 g; minimal effective dose [23]: 3.13 mg/kg; ILS [24]: 19%; Activity [25]: -1.9 g; Activity [26]: 100 mg/kg; selectivity ratio [27]: 40; MAD [28]: 200 mg/kg

From ChEMBL document CHEMBL3272089, “Synthesis and antitumor activity of dihydro-5-azacytidine, a hydrolytically stable analogue of 5-azacytidine” (J Med Chem, 1977)
